Screening results (PubChem BioAssay)
This is a sample that favours compounds with a hit; in the whole collection about 0.48% have one here.
TNAP inh hi DEA: TNAP (human) inhibition, high acceptor. AID 1135. purified TNAP, CDP-star luminescence, 1 M DEA. 200,000 compounds, 0.03% hits. inhibition, % at 20 µM;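 active means over 50% inhibition of tissue-nonspecific alkaline phosphatase at 20 µM in the single-dose screen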;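 further: plate controls were DMSO wells for no effect and EDTA-quenched wells as full inhibition for full effect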
TNAP act hiacc: TNAP (human) activation, high acceptor. P05186. purified TNAP, CDP-star luminescence, 1 M DEA, 30 min; stronger effect = higher value; 0 = EDTA background, 1 = DMSO-only activity. activation factor at 20 µM. 200,000 tested, under 10 active. AID 1136;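 active means activation factor at least 2 at 20 µM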
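Assay system: human TNAP; Input: enzyme diluted 1/800 final; Reagent: CDP-star luminogenic substrate at 100 µM final; Timing: 30 min, room temperature; Signal: luminescence; Evaluation: TNAP activation factor scaled between EDTA and DMSO control wells.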
ABCB1 inh: inhibitors of human ABCB1 transporter, ABCG2 counter-screen | P08183 | CCRF-Adr cells, JC-1 efflux, flow cytometry | inhibition, % at 6.6 µM | 190,000 compounds, 0.067% hits | AID 1326; in the data active means inhibition above about 40%;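 further: 0% = vehicle and 100% = reference inhibitor; higher value means more JC-1 retained so stronger ABCB1 efflux block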
ABCG2 inh: blocks JC-1 efflux by human ABCG2 transporter | inhibition, % at 6.6 µM | Q9UNQ0 | IgMXP3 cells, flow cytometry | 190,000 compounds, 0.1% hits;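 active means inhibition above 80%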;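 further: 0% = DMSO and 100% = nicardipine control wells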
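Times: 10 min at 25 °C | Test system: Two drug-resistant human cell lines, ABCG2 and ABCB1 | Quantity: 3 million cells/mL final, two lines in 1:1 ratio | Signal: Flow cytometry, 530 nm JC-1 signal | Dosing: Compound at 6.6 µM | Controls: Nicardipine and DMSO wells | Reagent: JC-1 as fluorescent efflux pump substrate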
PKD1 kinase inh: inhibitors of human PKD1 kinase | PKD1 kinase fluorescence polarization assay | inhibition, % (concentration not given with the values) | 200,000 compounds, 0.056% hits | AID 797; in the data active means inhibition above about 50%
Target sequence (Q15139 whole entry, looked up): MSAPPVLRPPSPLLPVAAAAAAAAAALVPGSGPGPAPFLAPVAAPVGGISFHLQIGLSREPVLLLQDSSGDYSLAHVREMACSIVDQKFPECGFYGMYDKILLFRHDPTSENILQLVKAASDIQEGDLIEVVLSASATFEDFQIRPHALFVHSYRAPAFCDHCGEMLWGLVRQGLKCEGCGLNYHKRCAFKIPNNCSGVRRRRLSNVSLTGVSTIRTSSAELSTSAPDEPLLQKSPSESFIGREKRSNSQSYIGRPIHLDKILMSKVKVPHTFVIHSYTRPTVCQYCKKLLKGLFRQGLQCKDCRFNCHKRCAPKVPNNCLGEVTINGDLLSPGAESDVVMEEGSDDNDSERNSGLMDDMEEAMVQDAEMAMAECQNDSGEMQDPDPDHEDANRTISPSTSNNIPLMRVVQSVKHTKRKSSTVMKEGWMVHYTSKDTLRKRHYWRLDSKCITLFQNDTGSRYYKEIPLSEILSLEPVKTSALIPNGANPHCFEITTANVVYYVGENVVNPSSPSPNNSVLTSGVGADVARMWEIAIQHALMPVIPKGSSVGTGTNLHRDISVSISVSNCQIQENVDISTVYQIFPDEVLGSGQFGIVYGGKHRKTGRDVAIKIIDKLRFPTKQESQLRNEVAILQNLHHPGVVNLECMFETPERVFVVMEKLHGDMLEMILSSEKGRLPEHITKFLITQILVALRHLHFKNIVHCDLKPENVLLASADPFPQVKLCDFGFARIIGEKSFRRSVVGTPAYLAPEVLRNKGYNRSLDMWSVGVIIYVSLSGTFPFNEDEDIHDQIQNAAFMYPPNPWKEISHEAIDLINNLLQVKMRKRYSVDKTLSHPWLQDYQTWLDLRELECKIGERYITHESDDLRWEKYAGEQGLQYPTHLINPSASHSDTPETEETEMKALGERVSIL
TNAP inh no acc: inhibitors of human TNAP without phosphate acceptor | P05186 | purified TNAP, CDP-star luminescence, 30 min | inhibition, % at 20 µM | 200,000 compounds, 0.26% hits | AID 1012;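 active means tissue-nonspecific alkaline phosphatase inhibition above about 50% at 20 µM in the single-dose screen, limit read from the data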;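 further: 0% = DMSO negative control and 100% = EDTA positive control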
PKD FP artifact: FP interference, PKD inhibitor counter-screen. shares compounds with PKD1 kinase inh. PKD1 FP assay interference counter-screen, fluorescence polarization. inhibition, % at 10 µM. 85 tested, under 10 active. AID 1315; call rule not given here
* hit, by the source's call; nt = no result shown.

SMILES | TNAP inh hi DEA | TNAP act hiacc | ABCB1 inh | ABCG2 inh | PKD1 kinase inh | TNAP inh no acc | PKD FP artifact
COc1ccc(OC)c(S(=O)(=O)Nc2cccnc2)c1 | 74.8* | 0.3 | 0.6 | 1.5 | -2.4 | 86.4* | nt
O=C1CC(N2CCN(c3ccccc3Cl)CC2)C(=O)N1c1ccc(F)cc1 (configuration not stated) | 0.1 | 1 | 0.3 | 1.8 | 51.3* | -6.7 | -11.7
Cc1sc2ncnc(SCC(=O)NC(=O)c3cccn3C)c2c1C | 2.7 | 1 | 1.3 | 13.0 | -6.6 | -2.4 | nt
CN1CCN(c2ccccc2NC(=O)c2ccc(Br)o2)CC1 | -7.3 | 1.1 | 1.2 | 6.3 | 41.3 | -10.3 | nt
CCOC(=O)c1ccc(N=C2SC(C(=O)Nc3ccc(C(=O)O)cc3)CC(=O)N2Cc2cccs2)cc1 (configuration not stated) | -4.5 | 1 | -1.9 | -11.9 | -3.5 | -9.5 | nt
O=C1NCCCc2c1oc1ccc(O)cc21 | -3.6 | 1 | 0.4 | 2.5 | 100.2* | 5.2 | -12.1
O=c1[nH]c2cc(Cl)ccc2n1-c1ccccc1 | 13.7 | 0.9 | 1.4 | 6.3 | 3.4 | 68.9* | nt
COc1ccc(C2=NOC(C(=O)NCc3ccco3)C2)cc1 (configuration not stated) | -6.4 | 1.1 | 0.2 | 4.5 | 2.8 | -8.8 | nt
CCOc1ccc(N2C(=O)CC(NCCNc3ccc(C(=O)c4cccs4)cc3)C2=O)cc1 (configuration not stated) | -3.1 | 1 | 2.2 | 4.8 | 2.4 | -12.9 | nt
COc1ccccc1C(=O)N/C(=C/c1cccc([N+](=O)[O-])c1)C(=O)Nc1cccc(C(=O)O)c1 | -4.5 | 1 | 1.0 | 11.4 | -5.3 | -4.1 | nt
CC1(C)CC(NCCN2CCN(C3=CC(=C(C#N)C#N)CC(C)(C)C3)CC2)=CC(=C(C#N)C#N)C1 | -5.0 | 1.1 | -0.1 | 5.0 | -5.3 | -21.5 | nt
NC(N)=NC(=O)c1nc(Cl)c(N)nc1N | -1.1 | 1 | 0.0 | 0.0 | 80.0* | -7.5 | -1.1
O=C(Cc1c[nH]c2ccccc12)NCc1ccccc1F | -3.1 | 1 | -0.1 | -0.7 | -4.0 | -8.3 | nt
Nn1c(Cc2cccc3ccccc23)nnc1SCc1c(Cl)cccc1Cl | -3.9 | 1 | 1.2 | 2.4 | -0.4 | -18.9 | nt
NS(=O)(=O)c1ccc(CCNC(=O)CCCOc2ccccc2)cc1 | -4.0 | 1 | 0.0 | 0.4 | -5.9 | -10.0 | nt
Cc1cc([N+](=O)[O-])nn1CC(=O)NCc1nc2ccccc2[nH]1 | 1.1 | 1 | 0.2 | 0.2 | -3.3 | -7.4 | nt
O=[N+]([O-])c1cccnc1N1CCC(c2cc(-c3ccc(Cl)cc3)n[nH]2)CC1 | 3.2 | 1 | 0.3 | 3.7 | -0.9 | 50.2* | nt
O=C(CSCc1ccc(Cl)cc1)Nc1ccc(S(=O)(=O)N2CCOCC2)cc1 | -3.6 | 1 | 0.7 | 4.0 | -14.2 | -3.7 | nt
O=C1CC(N2CCN(c3ccccc3Cl)CC2)C(=O)N1c1cccc(F)c1 (configuration not stated) | -1.2 | 1 | 0.3 | 1.0 | 109.0* | -9.3 | -10.6
CC1CCCN(C(=O)COC(=O)c2n[nH]c3ccccc23)C1 (configuration not stated) | -0.7 | 1 | 0.4 | 7.0 | -4.9 | 59.5* | nt
COc1ccc(C2=C(SC)CC2=NC(C)(C)C)cc1 | -2.5 | 1 | 0.0 | 0.6 | -14.6 | -9.1 | nt
COc1cc(C2=NOC(C(=O)NCc3ccco3)C2)cc(OC)c1OC (configuration not stated) | -1.7 | 1 | -2.1 | 1.6 | 111.6* | -4.4 | -11.1
Cc1cccc(Nc2nc(NCCCN3CCOCC3)nc(N)c2[N+](=O)[O-])c1 | -0.4 | 1 | 2.6 | 9.0 | 2.4 | -4.7 | nt
Cc1ccc(C(=O)NNC2=Nc3cccc4cccc2c34)cc1 | 22.0 | 0.8 | -0.2 | -0.2 | 53.7* | -28.2 | -7.9
CS(=O)(=O)N1CCN(c2ccccc2NC(=O)c2ccc(Br)o2)CC1 | -1.5 | 1 | 0.3 | 3.3 | 95.9* | -4.6 | -9.4
SMILES | TNAP inh hi DEA | TNAP act hiacc | ABCB1 inh | ABCG2 inh | PKD1 kinase inh | TNAP inh no acc | PKD FP artifact
CN(C)CCOc1ccc2c(c1)Sc1ccccc1CC2=O | -6.2 | 1.1 | 5.8 | 6.7 | 58.7* | -9.2 | -17.2
O=C(c1n[nH]c2ccccc12)N1CCCCC1 | 0.3 | 1 | 0.4 | 2.3 | 1.1 | 82.4* | nt
Nc1nc2ccc([N+](=O)[O-])c(N)c2s1 | 5.9 | 0.9 | 0.2 | 3.0 | 97.0* | 1.3 | -13.9
Cc1c(N/N=C(\C#N)C(=O)c2ccccc2)c(=O)n(-c2ccccc2)n1C | 30.4 | 0.7 | 0.0 | -0.6 | 54.9* | -79.6 | 2.5
COc1ccc(NC(=O)Nc2ccc(F)cc2F)cc1 | -1.0 | 1 | 0.4 | 15.2 | 0.1 | -9.9 | nt
COc1ccc(C(=O)Cn2nnc(-c3ccccc3F)n2)cc1 | -5.6 | 1.1 | 0.5 | 1.7 | -7.8 | -4.7 | nt
O=C(c1cc(-c2ccccc2)nc2ccccc12)N1CCN(c2ccccn2)CC1 | -1.6 | 1 | 0.5 | 0.8 | 93.2* | 1.5 | -12.7
COc1ccccc1NC(=O)C1CCCN(c2nc(C)cc(C)n2)C1 (configuration not stated) | -5.0 | 1.1 | 0.8 | 11.1 | -2.0 | -12.7 | nt
COc1cccc(C(=O)Oc2cc3c4c(c2)C(C)=CC(C)(C)N4C(=O)C3=O)c1 | -1.3 | 1 | 2.8 | 14.1 | -2.2 | 1.6 | nt
CCn1cc(CN2CCc3c([nH]c4ccccc34)C2c2cccc(OC)c2OC)c(C)n1 (configuration not stated) | 3.0 | 1 | 0.0 | 0.1 | -3.1 | 0.1 | nt
Cc1cc(NC(=O)COC(=O)c2n[nH]c3ccccc23)no1 | -3.7 | 1 | 0.2 | 0.8 | -3.7 | 52.0* | nt
O=C(c1ccc(F)cc1)c1cn[nH]c1-c1ccccc1O | -1.5 | 1 | 1.1 | 5.7 | -7.0 | 55.8* | nt
COC(=O)c1ccccc1OCC(=O)NC1CCCCC1 | -4.6 | 1 | 0.9 | 11.3 | 84.9* | -12.9 | -12.1
CN(C)Cc1c(-c2ccc(Cl)cc2)nc2ccc(Cl)cn12 | -2.2 | 1 | 0.4 | 2.0 | 1.9 | -9.6 | nt
COc1ccc(NS(=O)(=O)c2ccc(NC(=S)NC(=O)/C=C/c3ccccc3)cc2)nn1 | -4.4 | 1 | -0.5 | 4.3 | -1.4 | -14.0 | nt
CCOC(=O)C1ON2CCCCC2C1(O)C(F)(F)F (configuration not stated) | -1.4 | 1 | -0.4 | -0.7 | -7.1 | -10.8 | nt
c1csc(-c2nn3c(Cn4nnc5ccccc54)nnc3s2)c1 | -4.3 | 1 | 1.2 | 5.2 | -3.0 | 62.4* | nt
CCOC(=O)CSc1nc2cc(C)ccc2cc1C#N | 1.7 | 1 | 0.3 | 4.8 | 7.0 | -3.8 | nt
CCn1c(CSc2ncccn2)nnc1SCC(=O)N1CCc2ccccc21 | 0.1 | 1 | 1.4 | 7.6 | 99.5* | -4.6 | -12.8
CCOc1cc(/C=C2/SC(=S)N(C)C2=O)ccc1Oc1ccc([N+](=O)[O-])cc1[N+](=O)[O-] | 3.0 | 1 | 0.3 | 13.1 | -1.3 | -5.3 | nt
